Data taken from ChEMBL document CHEMBL1125823, “2-Phenylindole-linked [2-(aminoalkyl)pyridine]dichloroplatinum(II): complexes with a selective action on estrogen receptor positive mammary tumors” (1991).
Blank lines part the entries; values can stand above or below the molecule they belong to.

What was measured:
MCF7 [1] = experiment: Effect on [3H]thymidine incorporation into estrogen receptor positive MCF-7 human breast cancer cells at 1*10^-6 M (control = 10.6+/-1.9); type: functional
How it was run: (§1)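 MCF-7 cells were grown in MEM with charcoal-treated 5% newborn calf serum and phenol red, then treated with compounds in 0.1% DMF (renewed on day 4) alongside DMF controls. They were labeled 3 days later with 1 µCi [³H]thymidine per well for 2 h, and incorporated radioactivity per dish was measured; mean of six dishes ± SD; % T/C.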

MCF7 [2] = experiment: Effect on Estrogen receptor positive MCF-7 human breast cancer cell proliferation at 5x10E-6M (control = 25.4+/-3.1); type: functional
How it was run: (§2)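 MCF-7 cells were kept in MEM with 5% charcoal-treated newborn calf serum and phenol red for 2 weeks, then about 2×10^4 cells were plated per well. Compounds in 0.1% DMF were added 2 days later and renewed on day 4; DMF alone served as control. Coulter cell counts were taken on day 5; mean of six dishes ± SD; % T/C.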

[3] = target: T1, Estrogen receptor (Mus musculus) (UniProt O08537+P19785); experiment: Percent inhibition of estrone stimulated uterotrophic effect in mice at 150 ug; type: functional
T1 sequence (O08537 whole entry, looked up): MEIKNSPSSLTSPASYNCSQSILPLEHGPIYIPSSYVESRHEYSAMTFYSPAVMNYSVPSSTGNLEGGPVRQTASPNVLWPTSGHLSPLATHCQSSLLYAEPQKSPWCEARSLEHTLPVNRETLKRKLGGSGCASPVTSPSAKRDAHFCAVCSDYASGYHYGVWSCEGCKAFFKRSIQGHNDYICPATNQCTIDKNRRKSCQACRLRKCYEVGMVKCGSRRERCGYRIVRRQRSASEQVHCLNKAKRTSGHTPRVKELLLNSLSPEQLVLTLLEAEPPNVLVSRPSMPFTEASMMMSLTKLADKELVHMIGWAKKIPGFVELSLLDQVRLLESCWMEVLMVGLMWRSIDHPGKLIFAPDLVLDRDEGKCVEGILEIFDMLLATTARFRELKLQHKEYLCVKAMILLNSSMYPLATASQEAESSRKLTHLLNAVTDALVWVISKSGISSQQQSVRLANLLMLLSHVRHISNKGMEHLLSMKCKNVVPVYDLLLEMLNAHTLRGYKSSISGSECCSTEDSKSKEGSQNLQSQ
T1 sequence (P19785 whole entry, looked up): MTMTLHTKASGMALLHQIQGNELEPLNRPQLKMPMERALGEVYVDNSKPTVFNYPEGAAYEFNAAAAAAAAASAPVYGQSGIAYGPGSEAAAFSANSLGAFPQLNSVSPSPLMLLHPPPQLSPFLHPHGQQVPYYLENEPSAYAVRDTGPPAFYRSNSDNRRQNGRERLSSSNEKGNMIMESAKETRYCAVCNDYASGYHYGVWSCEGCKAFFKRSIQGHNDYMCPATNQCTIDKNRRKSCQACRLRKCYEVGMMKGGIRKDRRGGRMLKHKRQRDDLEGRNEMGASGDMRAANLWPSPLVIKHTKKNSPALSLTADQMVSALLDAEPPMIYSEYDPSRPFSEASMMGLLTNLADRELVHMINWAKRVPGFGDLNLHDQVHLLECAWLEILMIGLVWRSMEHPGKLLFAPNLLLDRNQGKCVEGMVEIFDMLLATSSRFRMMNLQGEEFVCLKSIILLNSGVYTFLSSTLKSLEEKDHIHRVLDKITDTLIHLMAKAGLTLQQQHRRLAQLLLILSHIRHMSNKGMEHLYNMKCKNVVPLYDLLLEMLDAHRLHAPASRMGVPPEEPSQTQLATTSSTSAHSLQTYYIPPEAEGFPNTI
How it was run: (§3)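 Immature mice given test compound per animal sc on three consecutive days together with 0.4 μg estrone/animal/day. Killed 24 h after last injection; uteri fixed in Bouin, dried 100 °C 24 h and weighed. Inhibition = 100 − [(W_S,T − W_V)/(W_S − W_V) × 100] using relative uterus weights; 6-10 animals; Wilcoxon-Mann-Whitney U test.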

[4] = target: T1, Estrogen receptor (Mus musculus); experiment: Percent inhibition of estrone stimulated uterotrophic effect in mice at 15 ug; type: functional; how it was run: as §3
[5] = target: T1, Estrogen receptor (Mus musculus); experiment: Anti-uterotrophic effect in mice as relative uterine weight(mg) at 15 ug; type: functional
How it was run: (§4)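 Immature mice received the compound sc per animal on three consecutive days, alone or with 0.4 µg estrone per animal per day. Uteri were taken 24 h after the last injection, Bouin-fixed, dried at 100 °C for 24 h and weighed. Relative uterus weight = dry weight (mg)/body weight (g) × 100; mean of 6-10 animals ± SD; Mann-Whitney U test.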

[6] = target: T1, Estrogen receptor (Mus musculus); experiment: Uterotrophic effect in mice as relative uterine weight(mg) at 150 ug (control = […]+/-1.7); type: functional, tissue-based
MCF7 [7] = experiment: Effect on Estrogen receptor positive MCF-7 human breast cancer cell proliferation at 5x10E-6M; type: functional; how it was run: as §2
MCF7 [8] = experiment: Effect on Estrogen receptor positive MCF-7 human breast cancer cell proliferation at 1x10E-6M (control = 25.4+/-3.1); type: functional; how it was run: as §2
MCF7 [9] = experiment: Effect on [3H]thymidine incorporation into estrogen receptor positive MCF-7 human breast cancer cells at 5x10E-6M; type: functional
How it was run: (§5)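 MCF-7 cells in improved MEM with glutamine, gentamycin and 5% newborn calf serum, switched to charcoal-treated serum two weeks ahead; phenol red present; 37 °C, 5% CO2. About 2×10^4 cells plated per well; compound in 0.1% DMF added 2 days later, renewed on day 4; labelled 3 days later with 1 μCi [3H]thymidine per well for 2 h; cpm/dish, mean of six dishes ± SD.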

MCF7 [10] = experiment: Effect on [3H]thymidine incorporation into estrogen receptor positive MCF-7 human breast cancer cells at 5*10e-6 M (control = 10.6+/-1.9); type: functional; how it was run: as §5
[11] = target: T1, Estrogen receptor (Mus musculus); experiment: Uterotrophic effect in mice as relative uterine weight(mg) at 15 ug (control = […]+/-1.7); type: functional, tissue-based
[12] = target: T1, Estrogen receptor (Mus musculus); experiment: Anti-uterotrophic effect in mice as relative uterine weight(mg) at 150 ug; type: functional; how it was run: as §4
MCF7 [13] = experiment: Effect on [3H]thymidine incorporation into estrogen receptor positive MCF-7 human breast cancer cells at 1x10E-6M; type: functional; how it was run: as §1
MCF7 [14] = experiment: Effect on Estrogen receptor positive MCF-7 human breast cancer cell proliferation at 1x10E-6M; type: functional; how it was run: as §2
Mus musculus [15] = species on record: Mus musculus; experiment: Anti-tumor activity in hormone-dependent transplant MXT mammary tumor bearing mice at 6.2 mg (control=534+/-652); type: functional
Mus musculus [16] = species on record: Mus musculus; experiment: Relative tumor weight in treated compared to control mice bearing hormone-dependent transplanted MXT mammary tumors at 6.2 mg; type: functional
MCF7 [17] = experiment: Effect on Estrogen receptor positive MCF-7 human breast cancer cell proliferation at 1x10E-6M (control = 22.3+/-3.3); type: functional; how it was run: as §2
MCF7 [18] = experiment: Effect on [3H]thymidine incorporation into estrogen receptor positive MCF-7 human breast cancer cells at 5x10E-6M (control = 7.7+/-0.8); type: functional; how it was run: as §5
MCF7 [19] = experiment: Effect on Estrogen receptor positive MCF-7 human breast cancer cell proliferation at 5x10E-6M (control = 22.3+/-3.3); type: functional; how it was run: as §2
[20] = target: T1, Estrogen receptor (Mus musculus); experiment: Uterotrophic effect in mice as relative uterine weight(mg) at 150 ug (control = 12.4+/-3.7); type: functional, tissue-based
How it was run: (§6)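 Immature mice dosed sc per animal on three consecutive days; vehicle controls. Killed and weighed 24 h after last injection; uteri fixed in Bouin solution 2 h, washed with alcoholic LiCl, dried at 100 °C for 24 h. Relative uterus weight = uterine dry weight (mg)/body weight (g) × 100; mean of 6-10 animals ± SD.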

[21] = target: T1, Estrogen receptor (Mus musculus); experiment: Anti-uterotrophic effect in hormone-dependent transplant MXT bearing mice as relative uterine weight in treated and control mice at 12.4 mg (control=100+/-30); type: functional
MCF7 [22] = experiment: Effect on [3H]thymidine incorporation into estrogen receptor positive MCF-7 human breast cancer cells at 1x10E-6M (control = 7.7+/-0.8); type: functional; how it was run: as §1
Mus musculus [23] = species on record: Mus musculus; experiment: Relative tumor weight in treated compared to control mice bearing hormone-dependent transplanted MXT mammary tumors at 12.4 mg; type: functional
[24] = target: T1, Estrogen receptor (Mus musculus); experiment: Anti-uterotrophic effect in hormone-dependent transplant MXT bearing mice as relative uterine weight in treated and control mice at 6.2 mg (control=100+/-30); type: functional
Mus musculus [25] = species on record: Mus musculus; experiment: Anti-tumor activity in hormone-dependent transplant MXT mammary tumor bearing mice at 12.4 mg (control=534+/-652); type: functional
[26] = target: T1, Estrogen receptor (Mus musculus); experiment: Uterotrophic effect in mice as relative uterine weight(mg) at 15 ug (control = 12.4+/-3.7); type: functional, tissue-based; how it was run: as §6

- inhibition [3]: 51%
- inhibition [4]: 42%
- Relative uterus weight [5]: 32.8 mg
- Relative uterus weight [6]: 26 mg
- Relative uterus weight [11]: 14.7 mg
- Relative uterus weight [12]: 30.5 mg
SMILES: CCC(NCCCCCCn1c(-c2ccc(O)cc2)c(C)c2cc(O)ccc21)c1ccccn1 (stereo not drawn)
- Activity (MCF7 [1]): 10500
- Cell no/dish (MCF7 [2]): 137000
- T/C (MCF7 [7]): 54%
- Cell no/dish (MCF7 [8]): 195000
- T/C (MCF7 [9]): 79%
- Activity (MCF7 [10]): 8400
- T/C (MCF7 [13]): 99%
- T/C (MCF7 [14]): 77%

- inhibition [3]: 31%
- Relative uterus weight [20]: 24.9 mg
- T/C [21]: 137%
- Relative uterus weight [5]: 46.6 mg
- T/C [24]: 119%
- Relative uterus weight [26]: 27.9 mg
- Relative uterus weight [12]: 36.9 mg
SMILES: Cc1c(-c2ccc(O)cc2)n(CCCCCCNCc2ccccn2)c2ccc(O)cc12
- Tumor weight (Mus musculus [15]): 378 mg
- T/C (Mus musculus [16]): 71%
- Cell no/dish (MCF7 [17]): 106000
- Activity (MCF7 [18]): 400
- Cell no/dish (MCF7 [19]): 52000
- Activity (MCF7 [22]): 1000
- T/C (Mus musculus [23]): 31%
- T/C (MCF7 [7]): 23%
- T/C (MCF7 [9]): 5%
- Tumor weight (Mus musculus [25]): 169 mg
- T/C (MCF7 [13]): 13%
- T/C (MCF7 [14]): 48%
